Assay [1] has as its target T1, ERK5 (Homo sapiens, UniProt Q13164). In words: KdELECT biochemical binding assay. The gist of the method: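 Binding constants to ERK5 were determined in an outsourced KdELECT kinase binding assay from an 11-point dose–response curve.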
A further assay has as its system panel of 468 kinases. The assay is described as follows: scanMAX KINOMEscan selectivity panel. The assay is classed as binding. To be noted: 1 μM.
Assay [2] deals with T1, ERK5. In words: ERK5 degradation in MOLT4 cells. The settings on record: 5 hours, 5 μM or greater. The assay is classed as cell-based.
The target in a further assay is BRD4 (Homo sapiens, UniProt O60885). In words: BRD4 immunoblot in MOLT4 cells. The assay is classed as cell-based. The settings on record: 5 hours. The gist of the method:
(§1)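 MOLT4 cells (RPMI, 10% heat-inactivated FBS, pen-strep, 37 °C, 5% CO2) were exposed to test compound at a range of concentrations for 5 h. Lysis was in M-PER with protease and phosphatase inhibitors, and lysates were BCA-normalised. Samples were run on 4–12% Bis-Tris gels and blotted to nitrocellulose. ERK5, BRD4, AURKA and actin antibodies were applied overnight at 4 °C. Detection was by IRDye secondaries. Blots are representative of 2–3 biological replicates.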
(A western blot detects proteins with antibodies after separation by electrophoresis.)

The target of the next assay is T2, AURKA (Homo sapiens, UniProt O14965).
T2 sequence (O14965 1-403): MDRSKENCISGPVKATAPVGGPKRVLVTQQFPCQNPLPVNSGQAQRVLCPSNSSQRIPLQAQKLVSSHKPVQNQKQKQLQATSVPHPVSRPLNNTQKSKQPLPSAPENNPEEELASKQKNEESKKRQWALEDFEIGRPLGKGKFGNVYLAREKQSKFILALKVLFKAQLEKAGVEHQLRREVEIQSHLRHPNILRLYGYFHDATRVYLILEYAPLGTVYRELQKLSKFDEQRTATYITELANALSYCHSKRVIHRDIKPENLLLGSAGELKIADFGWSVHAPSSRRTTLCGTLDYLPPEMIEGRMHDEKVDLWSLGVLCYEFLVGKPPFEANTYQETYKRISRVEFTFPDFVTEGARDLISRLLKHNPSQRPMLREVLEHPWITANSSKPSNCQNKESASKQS
In words: AURKA immunoblot in MOLT4 cells. The assay is classed as cell-based. To be noted: 5 hours. The gist of the method:
as §1

For another assay, the system named is MOLT4 cells. The assay is described as follows: global quantitative TMT MS proteomics in MOLT4 cells. The assay is classed as cell-based, Human. To be noted: MOLT4, 100 nM, 5 hours, ~7,700 proteins quantified. The method, boiled down:
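MOLT4 cells were treated for 5 h with test compound (250 nM, or 100 nM for one degrader) or DMSO (biological triplicate), then harvested by centrifugation. TMT-labelled tryptic peptides were analysed by LC-MS3 on an Orbitrap Fusion Lumos using a 190 min 6–27% acetonitrile gradient. Spectra were searched against Swissprot human. Proteins with ≥2 unique peptides were kept, and abundance relative to DMSO was computed by limma.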

In the next assay the test system is BT-474 cells. In words: CellTiter-Glo proliferation assay, BT-474. It counts as cell-based, Human. To be noted: Homo sapiens, BT-474, 72 h, read-out: anti-proliferative EC50. A general note: Cellular ATP, detected with luciferase, serves as a proxy for viable cell number.
The subject of another assay is SNU-449 cells. The assay is described as follows: CellTiter-Glo proliferation assay, SNU-449. The assay is classed as cell-based, Human. To be noted: Homo sapiens, SNU-449, 72 h, read-out: anti-proliferative EC50.
The test system of the next assay is MM.1S cells. In words: CellTiter-Glo proliferation assay, MM.1S basal. It counts as cell-based. The settings on record: Homo sapiens, MM1.S, 72 h, read-out: anti-proliferative EC50. The gist of the method: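 MM.1S cells, unstimulated, were grown in RPMI with 10% heat-inactivated FBS. They were plated at 500–1000 cells/well and exposed to test compound across a concentration series for 72 h. Viability was read by CellTiter-Glo luminescence. EC50 came from nonlinear regression curve fitting.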

For assay [3], the system named is IL-6 stimulated MM.1S cells. The assay is described as follows: IL-6-induced MM.1S proliferation. The assay is classed as cell-based, Human. To be noted: 500 nM and 1 μM, 5 nM IL-6, 3d. The gist of the method: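 MM.1S cells at 10,000 cells/well were pre-treated for 5 h with test compound at 500 nM or 1 μM. Recombinant human IL-6 (5 nM) was then added. After 72 h, proliferation was read by CellTiter-Glo. Data are mean with standard deviation of three biological replicates.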

In the next assay the test system is panel of 750 cell lines. In words: PRISM platform anti-proliferative screen. The assay is classed as cell-based. To be noted: read-out: IC50 values in PRISM screen.
For assay [4], the target named is T1, ERK5. The assay is described as follows: ERK5 degradation in HUVECs. The assay is classed as cell-based. The gist of the method: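 HUVECs (pooled primary, in vascular cell basal medium with VEGF growth kit and pen-strep, 37 °C, 5% CO2) were treated with test compound for 5 or 24 h. Lysates were BCA-normalised and separated on 4–12% Bis-Tris gels, then transferred to nitrocellulose. ERK5 and actin were probed overnight at 4 °C with IRDye secondary detection. Blots are representative of 2 biological replicates.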

The subject of another assay is IL-6 secretion. In words: IL-6 ELISA, LPS-stimulated HUVECs. To be noted: LPS 10 μg/mL 6 hours. The assay is classed as cell-based, Human. The gist of the method:
(§2)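 HUVECs were seeded at 30,000–60,000 cells/well and pre-treated with test compound for 5 or 24 h. They were then stimulated with E. coli O111:B4 LPS at 10 μg/mL for 6 h. Secreted IL-6 or IL-8 in the supernatant was quantified by sandwich ELISA kits per the manufacturer. Statistics used two-way ANOVA with Bonferroni correction.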
In general terms: An ELISA detects its analyte on a solid surface through an enzyme-linked reagent.

The test system of a further assay is IL-8 secretion. The assay is described as follows: IL-8 ELISA, LPS-stimulated HUVECs. The assay is classed as cell-based, Human. The settings on record: LPS 10 μg/mL 6 hours. The method, boiled down:
as §2

A word on the Kd: it is the equilibrium constant for the complex coming apart. Read a low Kd as a tighter complex. Usually EC50 stands for the midpoint of the concentration-response curve. For orientation: IC50 means the midpoint of a concentration-inhibition curve.

T1 sequence (Q13164 whole entry): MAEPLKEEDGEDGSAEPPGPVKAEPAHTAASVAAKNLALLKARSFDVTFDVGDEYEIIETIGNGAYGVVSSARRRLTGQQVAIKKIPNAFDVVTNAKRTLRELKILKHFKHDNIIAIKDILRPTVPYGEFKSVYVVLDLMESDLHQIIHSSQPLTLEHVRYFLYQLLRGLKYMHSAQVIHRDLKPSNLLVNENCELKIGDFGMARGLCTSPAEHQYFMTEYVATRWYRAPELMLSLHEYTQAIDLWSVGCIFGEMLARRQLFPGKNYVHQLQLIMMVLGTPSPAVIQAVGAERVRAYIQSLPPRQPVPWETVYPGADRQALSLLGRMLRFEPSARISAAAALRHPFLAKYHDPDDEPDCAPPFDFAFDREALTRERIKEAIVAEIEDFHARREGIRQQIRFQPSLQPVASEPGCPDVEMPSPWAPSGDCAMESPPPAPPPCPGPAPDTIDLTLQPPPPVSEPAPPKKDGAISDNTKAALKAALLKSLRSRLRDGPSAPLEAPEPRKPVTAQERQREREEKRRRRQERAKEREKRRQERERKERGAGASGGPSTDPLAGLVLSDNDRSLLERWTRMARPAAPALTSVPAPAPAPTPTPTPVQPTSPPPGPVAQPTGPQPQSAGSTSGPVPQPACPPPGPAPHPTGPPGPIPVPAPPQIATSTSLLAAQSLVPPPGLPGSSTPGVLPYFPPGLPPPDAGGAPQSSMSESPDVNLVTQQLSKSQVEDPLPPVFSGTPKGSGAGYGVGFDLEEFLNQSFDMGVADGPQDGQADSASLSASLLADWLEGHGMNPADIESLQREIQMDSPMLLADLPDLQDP

In the case of `Cc1ncsc1-c1ccc([C@H](C)NC(=O)[C@@H]2C[C@@H](O)CN2C(=O)[C@@H](NC(=O)CCCCCN2CCN(c3ccc4c(C5CCN(C(=O)c6ccc(OC(F)(F)F)cc6N)CC5)ncnc4c3)CC2)C(C)(C)C)cc1` [INY-06-061, (2S,4R)-1-((S)-2-(6-(4-(4-(1-(2-amino-4-(trifluoromethoxy)benzoyl)piperidin-4-yl)quinazolin-7-yl)piperazin-1-yl)hexanamido)-3,3-dimethylbutanoyl)-4-hydroxy-N-((S)-1-(4-(4-methylthiazol-5-yl)phenyl)ethyl)pyrrolidine-2-carboxamide], binding at ERK5 [1] was characterised by a dissociation constant (Kd) of 0.012 µM. The potential off-target kinases entry in the assay with panel of 468 kinases was “weak inhibition of potential off-targets (AXL, CDK19, SgK110, CDKL2, and AURKC)”. Also, in the assay with panel of 468 kinases (468 kinases), the “biochemical selectivity profile across the kinome” value is reported as “high selectivity for ERK5”. The “ERK5 degradation at high concentration (hook effect)” value at ERK5 [2] is “diminished ERK5 degradation”. Besides, the BRD4 protein levels result on BRD4 was “did not destabilize”. Besides, the AURKA protein levels entry on AURKA was “did not destabilize”. Further, the “proteins significantly downregulated, proteomics” value in the assay with MOLT4 cells is on record as “ERK5 (MAPK7) was the only protein whose abundance was significantly downregulated”. In addition, the figures for the EC50 with BT-474 cells, in the assay on SNU-449 cells and with MM.1S cells were > 20 µM, > 20 µM and 6 µM, respectively. Moreover, the “effect on IL-6-induced proliferation” value in assay [3] was “no effect”. Further, the IC50 in the assay with panel of 750 cell lines was > 1 µM. For the same compound, the ERK5 protein level result at ERK5 [4] (1 μM, 5-hour treatment) is “potent downregulation of ERK5”. Moreover, the ERK5 degradation result on ERK5 [4] (24 hours) was “maintained for 24 hours”. The results for the “IL-6 secretion upon LPS stimulation” value with IL-6 secretion (5-hour pre-treatment) and in the assay on IL-6 secretion (24-hour pre-treatment) were “did not significantly suppress” and “no effect”, respectively. Also, the “IL-8 secretion upon LPS stimulation” value is given as “did not significantly suppress” in the assay on IL-8 secretion (5-hour pre-treatment) and “no effect” with IL-8 secretion (24-hour pre-treatment).

These data come from paper PMC9675722 (Cell chemical biology, 2022).
